# This is a sample that favours compounds with a hit; in the whole collection about 2.2% have one here.
# DDE Tn7 FP inh: inhibitors of Tn7 peptide binding to human fibrin DD(E) | P02675 | FP displacement of FITC-Tn7 peptide from fibrin DD(E); 0% = median of compound wells per plate | inhibition, % at 8.3 µM | 370,000 tested, 0.13% active;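 active means inhibition above the mean of compounds falling within the control limits plus 3 SD of them, cut at about 14% in these data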
#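 Assay system: human fibrin DD(E) protein / Input: 2 µM fibrin DD(E) / Benchmarks: high control of 10 µM Aha-Tn7 peptide / Measured by: fluorescence polarization of the labelled Tn7 tracer / Medium: Tris buffer with calcium and detergent, pH 7.8 / Timing: 10 min compound pre-incubation, 3 h probe incubation at room temperature / Repeats: one replicate per compound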
# Tn6 DDE FP: disrupts Tn6 cyclic peptide binding to fibrin D-Dimer-E complex | P02675 | Fibrin DD(E) TRITC-Tn6 fluorescence polarization displacement | inhibition, % at 8.3 µM | 370,000 tested, 0.21% active;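 active means inhibition above a per-campaign cutoff: mean of compounds within control limits plus 3 SD, cut at about 15% in these data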
# MT1-MMP act inh: blocks activation of human MT1-MMP. P50281. 360,000 tested, 0.061% active. GFP/RFP ratio change, % at 20 µM. HT1080 RFP-PRO-GFP cells, GFP/RFP ratio fluorescence, overnight; percent of plate control window, DMSO zero. AID 651647;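 active means GFP/RFP ratio change of at least 30% with cell ATP level not reduced by more than half and red fluorescence within 50% of control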
#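 Test system: HT1080 RFP-PRO-GFP cells; Benchmarks: DMSO and RFP-L50D-GFP cell wells; Timing: cells overnight before dosing, compound overnight, 37 °C, 5% CO2; Compound: one 20 µM compound dose with 1% DMSO; Read-out: GFP/RFP fluorescence ratio.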
# SKN-1 block: C. elegans SKN-1 inhibition | C. elegans VP596 Pgst-4::GFP/RFP ratio, acrylamide-induced, 24 h | inhibition, % at 21.8 µM | 360,000 tested, 0.49% active;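 active means interference check ratio from 0.5 to 1.5 plus GFP to RFP signal ratio inhibition reaching or exceeding a fixed threshold, cut at about 30% in these data, passing the limit was not always enough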
# proKLK7 act: activates the human kallikrein-7 zymogen | P49862 | purified proKLK7, EDANS-DABCYL substrate fluorescence; 100% is mature enzyme control, 0% vehicle | activation, % at 7 µM | 370,000 tested, 0.9% active | AID 652039;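 active means activation above the mean of all tested compounds plus 3 SD, computed per campaign excluding outliers beyond control limits, cut at about 13% in these data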
# Target sequence (P49862 whole entry, looked up): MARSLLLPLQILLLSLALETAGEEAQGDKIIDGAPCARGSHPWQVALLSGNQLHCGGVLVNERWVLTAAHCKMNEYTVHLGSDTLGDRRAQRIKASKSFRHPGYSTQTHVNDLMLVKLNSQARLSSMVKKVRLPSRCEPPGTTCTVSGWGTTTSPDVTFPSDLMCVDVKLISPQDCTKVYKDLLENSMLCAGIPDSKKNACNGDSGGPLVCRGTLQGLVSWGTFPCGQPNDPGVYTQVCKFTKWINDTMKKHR
# Neddyl block: blocks human cullin neddylation; calls only at 25 µM; TR-FRET cullin neddylation, biochemical; 360,000 tested, 0.58% active; AID 651699; in the data active means inhibition above about 36%
# Hits are given with their value; - = inactive; . = no result shown; + = active, no number.
SMILES,DDE Tn7 FP inh,Tn6 DDE FP,MT1-MMP act inh,SKN-1 block,proKLK7 act,Neddyl block
CCN(CC)C(=O)c1ccccc1NC(=O)c1cccc(S(=O)(=O)N(CC)CC)c1,-,-,-,-,-,-
O=C(c1ccc(Br)cc1)c1cc([N+](=O)[O-])ccc1N1CCOCC1,-,-,-,65.2,-,-
Cc1oc2c(C)c(O)ccc2c(=O)c1-c1nncn1-c1ccccc1,-,-,-,-,-,-
O=C(NCc1nnc(SCc2ccccc2)n1-c1ccc(F)cc1)C12CC3CC(CC(C3)C1)C2,-,-,-,-,-,-
COC/C=C/C1=CC2=CC(=O)C(C)(OC(=O)C3CCCC3)C(=O)C2=CO1 (stereo unspecified),-,-,-,36.2,-,-
CCOc1ccccc1NC(=O)C(CC(C)C)NC(=O)C1CCC(C)CC1 (stereo unspecified),-,-,-,41.3,-,-
C=C[C@@H]1c2cc(C)ccc2N(S(=O)(=O)c2ccc(C)cc2)[C@H](c2ccccc2)C1(C#N)S(=O)(=O)c1ccccc1 (stereo partly specified),-,-,-,-,-,-
O=[N+]([O-])c1ccc2nc(-c3ccc(Cl)cc3)n(OCc3ccccc3)c2c1,-,-,-,40.8,-,-
O=[N+]([O-])c1cccc(-c2csc(Nc3ccccc3)n2)c1,-,-,-,35.4,-,-
CC(C(=O)NCC1CCCO1)N(C(=O)c1snc(C(N)=O)c1N)c1cccc(F)c1 (stereo unspecified),-,-,-,-,-,+
COc1cc(C(C(=O)NC(C)(C)C)N(Cc2ccccc2)C(=O)c2cnccn2)cc(OC)c1OC (stereo unspecified),-,-,-,-,-,-
Cc1c(C(=O)O)sc2nc(/C=C/c3cccc(F)c3)[nH]c(=O)c12,-,-,-,-,-,+
CC1CCC(C(C)C)C(OC(=O)C[n+]2cccc(C(N)=O)c2)C1 (stereo unspecified),-,-,-,38,-,-
CN(C)c1ccc(C(=O)/C=C/c2ccccc2)cc1,-,-,-,43,-,-
CN(C(=O)CSc1ccncc1)C1CCCN(Cc2ccccc2F)C1 (stereo unspecified),-,-,-,-,-,-
COC(=O)C1C2CC3c4[nH]c5cc(OC)ccc5c4CCN3CC2CC(OC(=O)CC(C)=O)C1OC (stereo unspecified),-,-,-,47.2,-,-
Cc1ccc(-c2nnc(-c3cccs3)o2)cc1,-,-,-,36.5,-,-
Clc1ccc2c(c1)c1cc(Cl)ccc1n2CN1CCOCC1,-,-,-,32.8,-,-
Fc1ccc(-c2nc(-c3cnccn3)no2)c(Cl)c1,-,-,-,37.8,-,-
Cc1nn(-c2ccc(F)cc2)c2sc(C(=O)O)cc12,-,-,-,-,-,-
O=C(C1CCCN(Cc2ccccc2[N+](=O)[O-])C1)N1CCCCC1 (stereo unspecified),-,-,-,-,-,-
O=C(COc1ncnc2c(Cl)cc(Cl)cc12)N1CCCCC1,-,-,-,30,-,-
CCn1c(C)c(C2=CCN(S(=O)(=O)c3ccccc3)CC2)c2ccccc21,-,-,-,54,-,-
CCn1nc(C)c(CNC(=O)c2cc(COc3ccc(F)cc3Cl)on2)c1C,-,-,-,-,-,-
O=C(Nc1c(Cl)cccc1Cl)c1ccc(-c2ccccc2)cc1,-,-,-,-,-,-
SMILES,DDE Tn7 FP inh,Tn6 DDE FP,MT1-MMP act inh,SKN-1 block,proKLK7 act,Neddyl block
O=C(CN1C(=O)c2cccnc2Oc2ccc(Cl)cc21)N1CCCCCC1,-,-,-,-,-,-
CC(=O)NC(Cc1cc(C)ccc1C)C(=O)N1CCN(C(=O)c2ccccc2Br)CC1 (stereo unspecified),-,-,-,-,-,-
COc1ccc2c(c1)c(C(O)CN1CCN(Cc3ccc4c(c3)OCO4)CC1)c(C)n2C (stereo unspecified),-,-,-,44,-,-
CC(C)OCCCNc1ncnc2c1[nH]c1ccccc12,-,-,-,-,-,+
COc1ccc(C(C(=O)NC2CCCC2)N(C(=O)c2snc(-c3ccc(F)cc3)c2N)c2ccc(F)cc2)cc1 (stereo unspecified),-,-,-,46,-,-
CN1CCN(c2nc(N3CCN(CCO)CC3)nc3ccccc23)CC1,-,-,-,-,-,+
COc1cc2c(cc1NC(=O)c1cccnc1)CCCC2,-,-,-,37.8,-,-
C#Cc1ccc2c(c1)COc1c3ccccc3nn1-2,-,-,-,48,-,-
Cc1cc2ncc(S(=O)(=O)c3ccccc3)c(N)n2n1,-,-,-,-,-,-
C#Cc1ccc(NC(=O)C2(C)CCN2C(=O)C2(c3ccccc3)CCCC2)cc1 (stereo unspecified),-,-,-,-,-,-
O=C(N/N=C/C=C/c1ccco1)c1cnccn1,-,-,-,-,-,-
CC1OC(c2ccccc2)OC2COC(c3ccccc3)OC12 (stereo unspecified),-,-,-,36,-,-
CCN(CC)S(=O)(=O)c1cccc2c(N(C)C)cccc12,-,-,-,45.1,-,.
C(=C\c1nc(-c2ccncc2)no1)/c1ccccc1,-,-,-,79.3,-,-
COc1ccc(NC(=O)CSc2nnc(C3CC3)n2C)cc1S(=O)(=O)N1CCOCC1,-,-,-,-,-,-
Cc1cc(N2CCN(CC(C)(C)O)C[C@@H]2C)ccc1N1CCN(CC(C)(C)O)[C@@H](C)C1,-,-,.,.,-,.
CCc1nnc(NC(=O)CC(C)c2ccccc2)s1 (stereo unspecified),-,-,-,36,-,-
Clc1ccc(-c2nc(CSc3ccccn3)cs2)cc1,-,-,-,58.4,-,-
Cc1cccc(NS(=O)(=O)c2ccc(C3CCCCC3)cc2)c1,-,-,-,-,-,-
c1ccc(CCNc2nnnn2-c2ccccc2)cc1,-,-,-,37,-,-
COc1ccc(/C=N/Nc2cc(C)nc3ccccc23)cc1,-,-,-,-,-,.
COc1ccc(-c2cc(C(=O)NCCN3CCOCC3)c3ccccc3n2)cc1OC,-,-,-,-,-,-
CC(=O)c1ccccc1NC(=O)C1CCCN(C(=O)c2ccc(Cl)cc2)C1 (stereo unspecified),-,-,-,-,-,-
Cc1ccc(NC(=O)CSc2nnc(NC(=O)C3CC3)s2)cc1C,-,-,-,-,-,-
O=c1/c(=C\c2ccc(F)cc2)sc2n1CCCN=2,-,-,-,39,-,-
Cc1cccc(C#Cc2ccccc2)n1,-,-,-,46.2,-,-
Clc1ccc(Cc2noc(-c3cccs3)n2)cc1,-,-,-,81.6,-,-
Cc1nn(-c2ccccc2)c(C)c1/C=N/NC(=O)CSc1nnc(SCc2ccccc2Cl)s1,-,-,-,-,-,-
CN(Cc1ccccc1)C(=O)COc1ccc(N(C)S(=O)(=O)c2ccc(F)cc2)cc1,-,-,-,-,-,-
COc1ccc(C)cc1N(C(=O)c1snc(C(N)=O)c1N)C(C(=O)NC1CCCC1)c1ccc(F)cc1 (stereo unspecified),-,-,-,-,-,+
